# High-throughput results: PubChem, several laboratories
# ROMK primary = modulates human ROMK potassium channel activity | P48048 | Tet-inducible ROMK, thallium flux fluorescence; actives lie on both sides | 130,000 compounds, 2% hits | B-score at 10 µM;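 active means signal ratio slope over the read window, or its plate-corrected B-score, at least 3 SD from the plate mean, either direction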;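 further: B-score of the F/F0 ratio slope over 7 to 12 s after thallium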
# Cl transport mod = KCC2 (human) Cl- transport modulation | AID 1456 | B-score of Tl+ flux slope (higher = more flux/activation; lower = inhibition) at 10 µM | Q9H2X9 | KCC2 cells, thallium flux FluoZin-2 fluorescence | 190,000 compounds, 2.2% hits;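 active means thallium flux slope and its plate-corrected score both differing from the plate sample mean at a set confidence after two filtering rounds, in either direction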;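 further: slope of fluorescence scaled to starting intensity during 10 to 20 s after thallium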
# m-calpain inh = inhibitors of pig calpain II | purified calpain II, fluorogenic peptide substrate, 30 min | inhibition, % at 16 µM | 220,000 compounds, 0.37% hits | AID 1236;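 active means inhibition above about 50%, limit read from the data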
# Arbovirus anti = blocks arbovirus infection; arbovirus infection cell-based antiviral screen; inhibition, % at 10 µM; 200,000 compounds, 0.37% hits; AID 1251; in the data active means inhibition above about 30%
# Mdm2 ligase inh = Mdm2 E3 ligase (human) inhibition; cell-based MDM2 ubiquitination luciferase reporter, 2 h; 0 = plate control, 100 = twice control, blank-subtracted; signal enhancement, % at 5 µM; 210,000 compounds, 0.11% hits;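 active means signal enhancement of 30% or more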;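 further: luminescence tracks abundance of the self-degrading MDM2-luciferase fusion protein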
#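 Assay system: stable mammalian line carrying autodegrading MDM2–luciferase fusion reporter; amount: 2000 cells seeded into each well; buffer or medium: DMEM; benchmarks: plate control and blank wells; signal: luciferase luminescence; timing: 2 h compound exposure at 37 °C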
# PKD1 inh = PKD1 (human) kinase inhibition; Q15139; PKD1 kinase fluorescence polarization assay; inhibition, % (no concentration beside the values); 200,000 compounds, 0.056% hits; in the data active means inhibition above about 50%
# KCC2 secondary = KCC2 (human) modulation, secondary assay; 3,700 compounds, 15% hits; HEK293-KCC2, thallium flux, FluoZin2 fluorescence; active compounds read high; normalised thallium flux (F/F0 slope) at 10 µM; shares compounds with Cl transport mod;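 active means thallium flux slope above the same plate's solvent-only control mean plus 3 SD; inconclusive means the two replicate wells disagree; inactive means no significant difference from solvent-only control wells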
# KCC2 bumet counter = thallium flux persisting under bumetanide in KCC2 cells, counter-screen secondary assay; HEK293-KCC2 + bumetanide/ouabain, thallium flux FluoZin2; active compounds read high; shares compounds with Cl transport mod; normalized thallium flux at 10 µM; 3,700 compounds, 49% hits; AID 1714;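 active means thallium entry rate above the same plate's blocked-transporter control wells by more than 3 SD; inconclusive means the two repeat wells disagree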;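 further: raw slope of fluorescence over initial fluorescence between 10 and 20 s after thallium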
# KCC2 sec2 = confirmation of human KCC2 transport modulators; HEK293-KCC2, thallium flux FluoZin2 fluorescence; actives lie on both sides; F/F0 rise rate, 10–20 s post-thallium; shares compounds with Cl transport mod; normalized thallium flux at 10 µM; 3,700 compounds, 23% hits;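 active means thallium flux slope more than 3 SD above or below the plate's solvent-only control mean, mostly below; inconclusive means the two repeat wells disagreed; inactive means no significant shift from solvent-only controls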;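 further: raw slope with 0.1% DMSO as baseline and bumetanide as block control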
# HEK293 Tl flux = parental HEK flux effect, counter-screen; shares compounds with Cl transport mod; HEK293 parental cells, thallium flux FluoZin2, ouabain; baseline-ratio fluorescence slope, 10–20 s after thallium; thallium flux rate (normalised fluorescence) at 10 µM; 3,700 compounds, 46% hits; AID 1716;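 active means thallium flux rate significantly above the same plate's solvent-only control wells, beyond their mean plus 3 SD; inconclusive means the two replicate wells gave conflicting results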
# KCC2 ouabain = confirmation of human KCC2 modulators with ouabain. raw Tl+ flux slope (below DMSO = inhibition, above = activation) at 10 µM. shares compounds with Cl transport mod. AID 1717. HEK293-KCC2, thallium flux FluoZin2 fluorescence; bidirectional: low = inhibitor, high = activator. 3,700 compounds, 48% hits;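 active means thallium flux slope beyond 3 SD from same-plate DMSO control mean in most replicates, usually higher, sometimes lower; inconclusive means repeat tests gave conflicting results; inactive means no significant difference from controls in most replicates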;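 further: slope of initial-normalized fluorescence between seconds 10 and 20 after thallium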
# HEK counter2 = acts in parental HEK cells, second KCC2 counter-screen; shares compounds with Cl transport mod; HEK293 parental, thallium flux FluoZin-2 fluorescence slope; thallium flux slope at 10 µM; 3,700 compounds, 33% hits; AID 1718;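 active means thallium flux slope above the same plate's solvent-control mean plus 3 SD in both duplicate wells; inconclusive means duplicate wells that disagreed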;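 further: run without ouabain in cells lacking the KCC2 cotransporter; slope of fluorescence scaled to its starting value between 10 and 20 s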
# Starred values were filed as active, the others as inactive; ? = inconclusive; . = no result given. Only some compounds are listed: those with a hit (about 3.7% of all), similar ones and a draw of the others.
SMILES,ROMK primary,Cl transport mod,m-calpain inh,Arbovirus anti,Mdm2 ligase inh,PKD1 inh,KCC2 secondary,KCC2 bumet counter,KCC2 sec2,HEK293 Tl flux,KCC2 ouabain,HEK counter2
CNC(=O)C(=O)Nc1nc(C23CC4CC(CC(C4)C2)C3)cs1,-0.505,3.87*,-39.1,7.2,-8.3,1.0,0.00718,0.0117*,0.0277,0.0127*,?,0.0125*
CC1=CC2=NC(=O)/C(=C/c3coc4ccc(Cl)cc4c3=O)C(=N)N2O1,.,-9.45*,16.8,.,-6.9,.,0.00402*,-0.0043*,0.0147*,0.000436*,0.00258*,0.00258*
O=C1C(=O)c2ccc(-c3ccccc3)cc2-c2ccccc21,-0.11,0.32,-1.3,-37.8,.,0.3,.,.,.,.,.,.
CN(C)c1ccc(/C=N/NC(=O)CCCO)cc1,.,0.285,-381.0,7.6,-7.8,1.2,.,.,.,.,.,.
O=C(COC(=O)c1ccc2c(=O)n3c(nc2c1)CCC3)NC1CCS(=O)(=O)C1 (stereo unspecified),0.0343,-0.46,-56.8,2.7,-3.3,-6.2,.,.,.,.,.,.
Cc1cccn2c(=O)c(C=NCc3ccco3)c(Nc3ccc(Cl)cc3)nc12,.,.,.,11.8,.,.,.,.,.,.,.,.
Cc1[nH]c2ccccc2c1Cc1n[nH]c(=S)o1,.,-3.36*,-38.5,2.8,-5.0,-10.7,0.00859,0.00615,0.022*,0.00674,0.0414*,0.00965
O=C(Nc1ccc(Cl)c(Cl)c1)Nc1ccccc1C(=O)O,0.0874,-4.52*,-77.6,10.8,-55.9,1.5,0.0145,?,0.0237*,0.00653,0.013,0.00936
CCCn1c(SCC(=O)N2c3ccccc3CC2C)nnc1-c1ccco1 (stereo unspecified),0.871,-4.81*,36.4,-6.8,1.1,-1.0,0.00827,0.00435,0.0349,?,0.0178*,0.00939
Cc1ccc(C(=O)C(OC(=O)CN2C(=O)c3ccccc3C2=O)c2ccccc2)cc1C (stereo unspecified),0.983,-0.0225,-15.4,-0.1,3.7,7.4,.,.,.,.,.,.
CC(C)(C)C(=O)NC1=NN(c2c(Cl)cc(Cl)cc2Cl)C(=O)C1,0.0408,-0.00987,7.7,-5.0,-9.3,-0.9,.,.,.,.,.,.
O=C(CNc1cccc2ccccc12)N/N=C/c1ccc([N+](=O)[O-])cc1,.,0.594,-15.2,-2.0,-18.7,8.9,.,.,.,.,.,.
CCOC(=O)c1c(NC(=O)OC)sc2c1CCC2,.,-0.998,14.3,-5.9,-9.6,4.6,.,.,.,.,.,.
O=[N+]([O-])c1ccccc1/C=C/C=N/n1c(-c2ccccc2F)n[nH]c1=S,.,2.74,20.3,.,0.9,.,.,.,.,.,.,.
O=C(Cn1cnc2c(nnn2Cc2ccccc2F)c1=O)OCc1ccccc1,.,-7.37*,-5.0,-0.1,-7.5,-0.6,0.00817,0.00627,0.0331,0.00441,0.0148*,0.012
N#Cc1ccc(S(=O)(=O)Nc2ccc3ccccc3n2)cc1,.,0.782,-15.9,.,0.4,.,.,.,.,.,.,.
CCOc1cccc(-c2nnc3sc(COc4ccc(Cl)cc4)nn23)c1,.,-3.59*,9.8,1.1,-22.4,5.5,0.0185,0.00459,0.0282,0.00716,0.0143,0.0105
COc1ccc(N(C(C)C(=O)N2CCC(Cc3ccccc3)CC2)S(C)(=O)=O)cc1 (stereo unspecified),-1.23,-3.62*,29.6,-5.3,-16.8,-8.7,?,0.00571,0.0353,0.00426,0.0152*,0.0118
